Source: PubChem (several laboratories)
CASP6 VEID inh: human caspase-6 inhibitors, primary screen, biochemical, VEID-R110 fluorescence, single point, set 2. P55212. purified caspase-6, Z-VEID-R110 cleavage fluorescence. inhibition, % at 12.5 µM. 350,000 tested, 0.53% active;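 active means mean inhibition across replicates at least about 35%, with every replicate also reaching that limit, limit read from the data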;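 further: 0% = median of neutral control wells and 100% = no fluorescence left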
NSD2 inh: NSD2 histone methyltransferase inhibitors, primary screen, biochemical, AlphaScreen, single concentration, set 2 | NSD2 peptide methylation, 120 min | inhibition, % at 12.5 µM | Histone-lysine N-methyltransferase NSD2 (Homo sapiens), O96028 | AID 743445, 2014 | 310,000 tested, 0.54% active; in the data active means inhibition above about 50%
FGF22 binding-1: binders of human FGF22 protein, primary screen, FGF22 synaptogenesis inhibitor project, biophysical, thermal shift, single point. Fibroblast growth factor 22 (Homo sapiens), Q9HCT0. 340,000 tested, 1.5% active. recombinant FGF22 thermal shift, SYPRO orange fluorescence; percent of sucrose octasulfate shift, DMSO zero. activity (Tm shift, normalised), % at 9.99 µM;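 active means mean Tm shift, scaled 0 neutral to 100 positive control, at about 1.3% or above, every replicate too, limit read from the data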
Target sequence (Q9HCT0 whole entry, looked up): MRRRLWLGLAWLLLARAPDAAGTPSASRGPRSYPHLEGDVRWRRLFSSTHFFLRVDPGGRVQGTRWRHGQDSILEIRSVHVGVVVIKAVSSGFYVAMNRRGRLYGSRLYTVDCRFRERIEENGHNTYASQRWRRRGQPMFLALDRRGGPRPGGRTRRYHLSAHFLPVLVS
SIRT5 inh: SIRT5 desuccinylase inhibitors, primary screen, biochemical, fluorescence imaging, single point, set 5; NAD-dependent protein deacylase sirtuin-5, mitochondrial (Homo sapiens), Q9NXA8; Purified SirT5, succinyl-peptide AMC, trypsin-coupled fluorescence; inhibition, % at 15 µM; 330,000 tested, 1.1% active; AID 652115, 2013; in the data active means inhibition above about 15%
Target sequence (Q9NXA8 whole entry, looked up): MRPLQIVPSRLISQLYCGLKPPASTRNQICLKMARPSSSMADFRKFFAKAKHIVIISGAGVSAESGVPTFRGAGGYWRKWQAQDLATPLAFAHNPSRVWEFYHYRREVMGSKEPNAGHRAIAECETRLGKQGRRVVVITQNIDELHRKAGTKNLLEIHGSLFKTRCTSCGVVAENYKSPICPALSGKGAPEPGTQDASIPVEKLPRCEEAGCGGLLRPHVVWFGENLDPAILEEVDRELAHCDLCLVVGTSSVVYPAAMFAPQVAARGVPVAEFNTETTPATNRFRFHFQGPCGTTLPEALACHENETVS
UCH37 DUB inh: inhibitors of human UCH37 deubiquitinase, primary screen, biochemical, Ub-AMC cleavage, fluorescence | Ubiquitin carboxyl-terminal hydrolase isozyme L5 (Homo sapiens), Q9Y5K5 | purified proteasome/UCH37 | inhibition, % (test concentration not listed) | 330,000 tested, 0.33% active;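 active means mean inhibition over replicate wells above about 20%, limit read from the data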;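 further: 0% = compound-free wells with enzyme and 100% = wells lacking proteasome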
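Reagent: Ub-AMC substrate; assay system: Proteasome-associated human UCH37 deubiquitinase; controls: no-proteasome and no-compound wells; read-out: % inhibition of Ub-AMC cleavage fluorescence; timing: 30 min preincubation with enzyme, 25 min cleavage at room temperature; signal: AMC fluorescence from Ub-AMC cleavage, excitation 355 nm, emission 460 nm; buffer or medium: Tris-HCl pH 7.4 plus ovalbumin, ATP-MgCl2, DTT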
FGF22 binding-2: binders of human FGF22 protein, dose response, FGF22 synaptogenesis inhibitor project, biophysical, thermal shift, cherry-pick retest | shares compounds with FGF22 binding-1 | thermal shift activity, °C (ΔTm) at 38 µM | 1,000 tested, 2% active | recombinant FGF22 thermal shift, SYPRO orange fluorescence;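 active means fitted rise in melting shift crosses a set limit at or below the top valid dose tested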
SYPRO no-protein: compound-only thermal shift signal without protein, dose response, artefact control for FGF22 binder project, biochemical, cherry-picked samples, RT-PCR instrument; compound-only SYPRO orange thermal shift counter-screen, no protein; shares compounds with FGF22 binding-1; 1,000 tested, 2% active; AC50, µM (doses to about 38 µM); AID 743019, 2013;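 active means rising signal whose fitted curve reaches the 0.54 level within the top valid dose, showing a melting point, actives reach about 13 µM in these data; inactive means the rest, including activity in the opposite direction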; further: value is where the raw curve crosses a fixed level and not half-maximal
Starred values were filed as active, the others as inactive; ! = not active in a repeat; [ ] = remark or other dose. Shown are actives, neighbours in structure and some others; about 2.6% of the full set was active somewhere.

What do the screens show for `O=C(Nc1ccc(Cl)cc1)N[C@H]1CC[C@H](CCNC(=O)c2cc(Cl)cc(Cl)c2)O[C@@H]1CO`?
CASP6 VEID inh: 2; FGF22 binding-1: 2.5*; SIRT5 inh: -1; FGF22 binding-2: -0.3; SYPRO no-protein: inactive

Results for COc1ccc(-c2ccc([C@@H]3[C@@H](CO)N4CCCCN(C(=O)c5ccc(F)cc5)C[C@@H]34)cc2)cc1 ?
CASP6 VEID inh: 0; FGF22 binding-1: 34*; SIRT5 inh: -1; FGF22 binding-2: 0.089[42 µM]; SYPRO no-protein: 9µM*

Results for CC(=O)c1cccc(NC(=O)C2CCCN2S(=O)(=O)c2cccs2)c1 (stereo not given) ?
CASP6 VEID inh: 2; NSD2 inh: 0; FGF22 binding-1: 17*; SIRT5 inh: -3; FGF22 binding-2: -0.082; SYPRO no-protein: inactive

How did O=[N+]([O-])c1cc(CS(=O)(=O)Oc2ccc(Cl)cc2)c(O)c([N+](=O)[O-])c1 do in these assays?
CASP6 VEID inh: 1; NSD2 inh: 5; FGF22 binding-1: 1.4*; SIRT5 inh: 6; UCH37 DUB inh: 10; FGF22 binding-2: 0.11; SYPRO no-protein: inactive

How did N#CC(C#N)=C1c2cc(S(N)(=O)=O)ccc2-c2ccc(S(N)(=O)=O)cc21 do in these assays?
CASP6 VEID inh: 9; NSD2 inh: 1; FGF22 binding-1: 1; SIRT5 inh: -2; UCH37 DUB inh: 10

Results for O=C(N/N=C/c1c[nH]c2ccccc12)c1ccc2c(c1)OCCO2 ?
CASP6 VEID inh: 5; NSD2 inh: -5; FGF22 binding-1: 1.6*; SIRT5 inh: 3; FGF22 binding-2: 0.013; SYPRO no-protein: inactive

What do the screens show for `CN(C)CCCNC(=O)C[C@H]1CC[C@H]2[C@H](COc3ccc(NS(C)(=O)=O)cc3C(=O)N2C)O1`?
CASP6 VEID inh: -3; FGF22 binding-1: 0; SIRT5 inh: -6

What do the screens show for `Cc1ccc(S(=O)(=O)Nc2ccc3c(c2)C(=O)N([C@@H](C)CO)C[C@H](C)[C@@H](CN(C)CC2CCCCC2)O3)cc1`?
CASP6 VEID inh: -6; FGF22 binding-1: 1.5*; SIRT5 inh: 4; FGF22 binding-2: 0.15[42 µM]; SYPRO no-protein: inactive

How did COc1ccc2[nH]c3c(NCCN(C(C)C)C(C)C)ncnc3c2c1 do in these assays?
NSD2 inh: 49; UCH37 DUB inh: -31

How did Cc1nc(NC(=O)C2CC2)sc1C(=O)Nc1ccccc1Cl do in these assays?
CASP6 VEID inh: 0; NSD2 inh: -1; FGF22 binding-1: 1.9*; SIRT5 inh: -4; UCH37 DUB inh: -1; FGF22 binding-2: 0.081; SYPRO no-protein: inactive

How did Cc1ccc(N(CCC#N)C(=O)COC(=O)c2cc(C)no2)cc1 do in these assays?
CASP6 VEID inh: -5; NSD2 inh: 1; FGF22 binding-1: 2.8*; SIRT5 inh: -4; UCH37 DUB inh: 1; FGF22 binding-2: 0.076; SYPRO no-protein: inactive

What do the screens show for `O=C(C[C@@H]1C=C[C@@H](NS(=O)(=O)c2ccc(F)cc2)[C@@H](CO)O1)N1CCc2ccccc2C1`?
CASP6 VEID inh: -1; FGF22 binding-1: -1; SIRT5 inh: -1

What do the screens show for `COc1ccc(C(=O)N2C[C@@H]3[C@H](c4ccccc42)[C@@H](CO)N3Cc2ccccc2)cc1`?
CASP6 VEID inh: -2; FGF22 binding-1: 1.3*; SIRT5 inh: 12; FGF22 binding-2: 0.12[42 µM]; SYPRO no-protein: inactive

How did CC(C)NC(=O)N(C)C[C@@H]1Oc2ccc(NC(=O)CCCN(C)C)cc2C(=O)N([C@@H](C)CO)C[C@H]1C do in these assays?
CASP6 VEID inh: -2; FGF22 binding-1: 0; SIRT5 inh: 3

How did O=C(COc1ccc(C=NNS(=O)(=O)c2ccccc2)cc1)Nc1ccc(F)cc1 do in these assays?
UCH37 DUB inh: -1

What do the screens show for `O=C(NCC[C@H]1CC[C@@H](NC(=O)C2CCOCC2)[C@H](CO)O1)Nc1ccc(Cl)cc1`?
CASP6 VEID inh: -1; FGF22 binding-1: 1.7*; SIRT5 inh: -2; FGF22 binding-2: -0.092[42 µM]; SYPRO no-protein: inactive

How did COc1ccc(CN2C[C@H](O)COC[C@H]3O[C@@H](CC(=O)NCc4ccccc4Cl)CC[C@@H]32)cc1 do in these assays?
CASP6 VEID inh: 2; FGF22 binding-1: 0; SIRT5 inh: 2

How did COC(=O)[C@]1(C)N[C@H](c2ccc(-c3ccccc3)cc2)[C@@H]2C(=O)N(C)C(=O)[C@@H]21 do in these assays?
CASP6 VEID inh: -2; FGF22 binding-1: 8.1*; SIRT5 inh: -5; UCH37 DUB inh: 1; FGF22 binding-2: -0.025; SYPRO no-protein: inactive

Results for N#C[C@@H]1[C@H](c2ccccc2-c2ccccc2)[C@@H](CO)N1C(=O)NC1CCCCC1 ?
CASP6 VEID inh: 0; FGF22 binding-1: 0; SIRT5 inh: 2

What do the screens show for `COc1cc(-c2nc(C)c(C(C)=O)n2O)ccc1OCC(=O)Nc1ccc(Cl)cc1`?
CASP6 VEID inh: 2; NSD2 inh: 2; FGF22 binding-1: 2.5*; SIRT5 inh: 0; UCH37 DUB inh: 4; FGF22 binding-2: -0.17; SYPRO no-protein: inactive

Results for COc1ccc2c3c([nH]c2c1)[C@H](CO)N(C(=O)Nc1ccc(F)cc1)CC31CCN(S(=O)(=O)c2cccs2)CC1 ?
CASP6 VEID inh: 0; FGF22 binding-1: 16*; SIRT5 inh: 13; FGF22 binding-2: 0.032[42 µM]; SYPRO no-protein: inactive

Results for O=C(CCCn1cc([N+](=O)[O-])cn1)N1CCCCC1 ?
CASP6 VEID inh: -2; NSD2 inh: -3; FGF22 binding-1: 0; SIRT5 inh: -1; UCH37 DUB inh: -1

What do the screens show for `Cc1nn(C)cc1NC(=O)C[C@H]1CC[C@@H]2[C@@H](COc3ccc(NC(=O)NC(C)C)cc3C(=O)N2C)O1`?
CASP6 VEID inh: 0; FGF22 binding-1: 1.6*; SIRT5 inh: -6; FGF22 binding-2: 0.039; SYPRO no-protein: inactive

What do the screens show for `CCCCCNC(=O)C(c1cc2ccccc2o1)n1c(=O)c(-c2cc3ccccc3[nH]2)nc2ccccc21` (stereo not given)?
CASP6 VEID inh: -2; FGF22 binding-1: 0; SIRT5 inh: -1

How did O=c1c2cc([N+](=O)[O-])cc([N+](=O)[O-])c2[nH]n1-c1ccccc1 do in these assays?
CASP6 VEID inh: 18; NSD2 inh: 11; FGF22 binding-1: 1.8*; SIRT5 inh: 11; UCH37 DUB inh: 19; FGF22 binding-2: 0.26; SYPRO no-protein: inactive
